Measured values taken from ChEMBL document CHEMBL1127562, “N-substituted spirosuccinimide, spiropyridazine, spiroazetidine, and acetic acid aldose reductase inhibitors derived from isoquinoline-1,3-diones. 2” (J Med Chem, 1994).
Calls of active or inactive are those of the source. No cut-off for these calls is given here.

What was measured:
[1] = molecular target: Aldo-keto reductase family 1 member B1 (Bos taurus) (UniProt P16116); test: Inhibition of aldose reductase activity in partially purified bovine lens preparation at 4*10 e-8 M
[2] = system: Rattus norvegicus; test: Tested for in vivo inhibition of galactitol accumulation in the sciatic nerve of galactose-fed rats at the dose of 24 (mg/kg/day); NS=Not significant; format: functional, organism-based
How it was run: (§1)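 Rats were given a 20% galactose diet for 4 days, with the test compound administered in the diet. Sciatic nerve galactitol accumulation was measured, and activity is given as % inhibition at the stated daily dose (mg/kg/day). Values are mean ± SEM, n = 6 animals; p < 0.01 unless indicated. NS means no significant inhibition of polyol accumulation.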

[3] = system: Rattus norvegicus; test: Tested for in vivo inhibition of galactitol accumulation in the lens of galactose-fed rats at the dose of 24 (mg/kg/day); NS=Not significant; format: functional, organism-based; settings: Lens of camera-type eye
[4] = molecular target: Aldo-keto reductase family 1 member B1 (Bos taurus) (UniProt P16116); test: Inhibition of aldose reductase activity in partially purified bovine lens preparation at 10e-5 M
How it was run: (§2)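 Partially purified bovine lens aldose reductase. Reduction of DL-glyceraldehyde substrate followed spectrophotometrically. Activity expressed as average inhibition at the tested concentrations, 1×10^-5, 1×10^-6, 1×10^-7 and 4×10^-6 M as printed; IC50 in M where given.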

[5] = system: Rattus norvegicus; test: Tested for in vivo inhibition of galactitol accumulation in the sciatic nerve of galactose-fed rats at the dose of 47.9 (mg/kg/day); format: functional; how it was run: as §1
[6] = system: Rattus norvegicus; test: Tested for in vivo inhibition of galactitol accumulation in the lens of galactose-fed rats at the dose of 47.9 (mg/kg/day); format: functional, Lens of camera-type eye
[7] = system: Rattus norvegicus; test: Tested for in vivo inhibition of galactitol accumulation in the lens of galactose-fed rats at the dose of 102.8 (mg/kg/day); NS=Not significant; format: functional, organism-based; settings: Lens of camera-type eye
[8] = system: Rattus norvegicus; test: Tested for in vivo inhibition of galactitol accumulation in the sciatic nerve of galactose-fed rats at the dose of 102.8 (mg/kg/day); NS=Not significant; format: functional, organism-based; how it was run: as §1
[9] = system: Rattus norvegicus; test: Tested for in vivo inhibition of galactitol accumulation in the sciatic nerve of galactose-fed rats at the dose of 48 (mg/kg/day); format: functional
How it was run: (§3)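 Rats fed a 20% galactose diet for 4 days, with test compound given in the diet at the stated daily dose (mg/kg/day). Read-out is inhibition of galactitol (polyol) accumulation in sciatic nerve. Values are % inhibition, mean ± SEM of six animals; p < 0.01 unless marked (some p < 0.05). NS = no significant inhibition of polyol accumulation. Tolrestat was the reference standard.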

[10] = system: Rattus norvegicus; test: Tested for in vivo inhibition of galactitol accumulation in the lens of galactose-fed rats at the dose of 4.7 (mg/kg/day); NS=Not significant; format: functional, organism-based; settings: Lens of camera-type eye
[11] = system: Rattus norvegicus; test: Tested for in vivo inhibition of galactitol accumulation in the sciatic nerve of galactose-fed rats at the dose of 4.7 (mg/kg/day); format: functional; how it was run: as §1
[12] = system: Rattus norvegicus; test: Tested for in vivo inhibition of galactitol accumulation in the lens of galactose-fed rats at the dose of 48 (mg/kg/day); format: functional, Lens of camera-type eye
[13] = system: Rattus norvegicus; test: Tested for in vivo inhibition of galactitol accumulation in the sciatic nerve of galactose-fed rats at the dose of 91.6 (mg/kg/day); NS=Not significant; format: functional, organism-based; how it was run: as §3
[14] = system: Rattus norvegicus; test: Tested for in vivo inhibition of galactitol accumulation in the lens of galactose-fed rats at the dose of 91.6 (mg/kg/day); NS=Not significant; format: functional, organism-based; settings: Lens of camera-type eye
How it was run: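 Galactosemic rats were fed 20% galactose for 4 days, with the compound mixed into the diet. […] galactitol accumulation was measured, and activity is given as % inhibition at the stated daily dose (mg/kg/day). Values are mean ± SEM of six animals; p < 0.01 unless indicated. NS means no significant inhibition of polyol accumulation.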

[15] = molecular target: Aldo-keto reductase family 1 member B1 (Bos taurus) (UniProt P16116); test: Compound was tested in vitro for inhibition of aldose reductase activity in partially purified bovine lens preparation at 10e-5 M; Not significant; NS=Not significant; how it was run: as §2
[16] = system: Rattus norvegicus; test: Tested for in vivo inhibition of galactitol accumulation in the sciatic nerve of galactose-fed rats at the dose of 47 (mg/kg/day); NS=Not significant; format: functional, organism-based; how it was run: as §1
[17] = system: Rattus norvegicus; test: Tested for in vivo inhibition of galactitol accumulation in the lens of galactose-fed rats at the dose of 5.3 (mg/kg/day); NS=Not significant; format: functional, organism-based; settings: Lens of camera-type eye
[18] = system: Rattus norvegicus; test: Tested for in vivo inhibition of galactitol accumulation in the sciatic nerve of galactose-fed rats at the dose of 5.3 (mg/kg/day); NS=Not significant; format: functional, organism-based; how it was run: as §3
[19] = system: Rattus norvegicus; test: Tested for in vivo inhibition of galactitol accumulation in the sciatic nerve of galactose-fed rats at the dose of 9.9 (mg/kg/day); NS=Not significant; format: functional, organism-based; how it was run: as §3
[20] = system: Rattus norvegicus; test: Tested for in vivo inhibition of galactitol accumulation in the lens of galactose-fed rats at the dose of 54.8 (mg/kg/day); NS=Not significant; format: functional, organism-based; settings: Lens of camera-type eye
[21] = system: Rattus norvegicus; test: Tested for in vivo inhibition of galactitol accumulation in the sciatic nerve of galactose-fed rats at the dose of 54.8 (mg/kg/day); format: functional; how it was run: as §3
[22] = system: Rattus norvegicus; test: Tested for in vivo inhibition of galactitol accumulation in the sciatic nerve of galactose-fed rats at the dose of 26.2 (mg/kg/day); NS=Not significant; format: functional, organism-based; how it was run: as §1
[23] = system: Rattus norvegicus; test: Tested for in vivo inhibition of galactitol accumulation in the lens of galactose-fed rats at the dose of 10.8 (mg/kg/day); format: functional, Lens of camera-type eye
[24] = system: Rattus norvegicus; test: Tested for in vivo inhibition of galactitol accumulation in the sciatic nerve of galactose-fed rats at the dose of 10.8 (mg/kg/day); format: functional; how it was run: as §1
[25] = system: Rattus norvegicus; test: Tested for in vivo inhibition of galactitol accumulation in the lens of galactose-fed rats at the dose of 0.9 (mg/kg/day); NS=Not significant; format: functional, organism-based; settings: Lens of camera-type eye
[26] = molecular target: Aldo-keto reductase family 1 member B1 (Bos taurus) (UniProt P16116); test: Compound was tested in vitro for inhibition of aldose reductase activity in partially purified bovine lens preparation at 10 e-8 M
[27] = system: Rattus norvegicus; test: Tested for in vivo inhibition of galactitol accumulation in the sciatic nerve of galactose-fed rats.4.9 (mg/kg/day); NS=Not significant; format: functional, organism-based; how it was run: as §3
[28] = system: Rattus norvegicus; test: Tested for in vivo inhibition of galactitol accumulation in the lens of galactose-fed rats at the dose of 4.9 (mg/kg/day); NS=Not significant; format: functional, organism-based; settings: Lens of camera-type eye

`O=C(O)CC1C(=O)N(Cc2nc3cc(C(F)(F)F)ccc3s2)C(=O)c2ccc(F)cc21` (stereo unspecified) was tested, and the inhibition [1] was 62%, the inhibition [2] was “inactive” and the inhibition [3] was “inactive”.

In the case of `COC(=O)NC(=O)CC1C(=O)N(C)C(=O)c2ccc(C(F)(F)F)cc21` (stereo unspecified), the inhibition [4] is reported as 51%, the Inhibition [5] is reported as 52% and the Inhibition [6] is reported as 26%.

`O=C(O)CC1C(=O)N(Cc2ccc(Br)cc2F)C(=O)c2ccccc21` (stereo unspecified) was tested, and the inhibition [1] was 50%, the inhibition [7] was “inactive” and the inhibition [8] was “inactive”.

With `O=C1c2ccccc2C2(CC(=O)N(N=C3CCCC3)C2=O)C(=O)N1Cc1ccc(Br)cc1F` (stereo unspecified) the inhibition [4] was “inactive”, the Inhibition [9] was 82% and the inhibition [10] was “inactive”. For the same molecule, the Inhibition [11] was 86% and the Inhibition [12] was 76%.

With `CCCN1C(=O)c2ccccc2C(CC(=O)NC(=O)OC)C1=O` (stereo unspecified) the inhibition [4] was “inactive”, the inhibition [13] was “inactive” and the inhibition [14] was “inactive”.

With `CN1C(=O)CC2(C(=O)N(Cc3ccc(Br)cc3F)C(=O)c3ccc(F)cc32)C(=O)N1C` (stereo unspecified) the inhibition [15] was “inactive” and the inhibition [16] was “inactive”.

`CN1C(=O)c2ccc(Cl)cc2C(CC(N)=O)C1=O` (stereo unspecified) was tested, and the inhibition [4] was “inactive”, the inhibition [17] was “inactive” and the inhibition [18] was “inactive”.

`CON1C(=O)CC2(C(=O)N(Cc3ccc(Br)cc3F)C(=O)c3ccccc32)C1=O` (stereo unspecified) was tested, and the inhibition [4] was “inactive” and the inhibition [19] was “inactive”.

For `COC(=O)N(C(=O)OC)N1C(=O)CC2(C(=O)N(Cc3ccc(Br)cc3F)C(=O)c3ccccc32)C1=O` (stereo unspecified), the inhibition [4] was “inactive”, the inhibition [20] was “inactive” and the Inhibition [21] was 50%.

`O=C(O)CN1C(=O)CC2(C1=O)C(=O)N(Cc1ccc(Br)cc1F)C(=O)c1ccc(F)cc12` (stereo unspecified) was tested, and the inhibition [4] was 60% and the inhibition [22] was “inactive”.

In the case of `CC(C)=NN1C(=O)CC2(C(=O)N(Cc3ccc(Br)cc3F)C(=O)c3ccccc32)C1=O` (stereo unspecified), the inhibition [4] is reported as “inactive”, the Inhibition [23] is reported as 30% and the Inhibition [24] is reported as 82%. For the same molecule, the inhibition [25] was “inactive”.

With `CN1C(=O)c2ccc(Cl)cc2C(CC(=O)O)C1=O` (stereo unspecified) the inhibition [26] was 35%, the inhibition [27] was “inactive” and the inhibition [28] was “inactive”.
